Assay results of several laboratories.
Target: Dual specificity mitogen-activated protein kinase kinase 7 (MAP2K7, Homo sapiens, UniProt O14733)
Residues used in one study (O14733 1-419): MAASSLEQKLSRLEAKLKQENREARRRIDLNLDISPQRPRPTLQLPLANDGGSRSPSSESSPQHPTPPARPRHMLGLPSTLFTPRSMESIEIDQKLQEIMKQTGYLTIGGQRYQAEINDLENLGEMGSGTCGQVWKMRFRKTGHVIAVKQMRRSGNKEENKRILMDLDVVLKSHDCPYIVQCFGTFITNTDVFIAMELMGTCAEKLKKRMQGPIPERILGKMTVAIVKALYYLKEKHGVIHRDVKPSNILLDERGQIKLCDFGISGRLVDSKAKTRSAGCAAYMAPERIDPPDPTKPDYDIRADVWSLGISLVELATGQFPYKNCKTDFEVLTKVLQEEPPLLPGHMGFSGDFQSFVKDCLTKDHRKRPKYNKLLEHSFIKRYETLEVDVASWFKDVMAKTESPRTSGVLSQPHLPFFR

SMILES | read-out | technique | concentration | remaining binding [%]
N[C@H]1CCN(c2nccc(-c3cnn4ncccc34)n2)C1 | binding | – | 1 µM | 93
COc1cccc(CNC(=O)c2nc3scc(COCc4ccc(C(=O)O)cc4)c3c(=O)[nH]2)c1 | cell-free assay | competition with immobilised ligand | 1 µM | 81.2
COc1cnc(Nc2cccc(S(N)(=O)=O)c2)nc1N1CCN(c2ccccc2)CC1 | binding | competition with immobilised ligand | 1 µM | 97
C[C@@H](c1cccc(C#N)c1)n1cc(Cl)cc(C(N)=O)c1=N | cell-free assay | competition with immobilised ligand | 1 µM | 99
FC(F)(F)Oc1cccc(-c2cnc3ccc(-c4ccncc4)nn23)c1 | cell-free assay | competition with immobilised ligand | 5 µM | 96
Cc1cnn2ncc(-c3ccnc(N(C)C)n3)c2c1 | binding | – | 1 µM | 71
O=S(=O)(NC1CCC(c2cc(F)ccc2F)(S(=O)(=O)c2ccc(Cl)cc2)CC1)C(F)(F)F (centres unmarked) | cell-free assay | competition with immobilised ligand | 1 µM | 100
c1cncc(-c2cccc(Nc3nccc(NC4CCCCC4)n3)c2)c1 | binding | competition with immobilised ligand | 10 µM | 100
CN(c1ccnc(CNc2nc(Nc3ccc4c(c3)CC(=O)N4)ncc2C(F)(F)F)n1)S(C)(=O)=O | cell-free assay | competition with immobilised ligand | 1 µM | 73
CN(C)c1nccc(-c2cnn3ncccc23)n1 | binding | – | 1 µM | 100
O=C(c1ccc(Nc2nccc(-c3cc4ccccc4s3)n2)cc1)N1CCC(N2CCCC2)CC1 | binding | competition with immobilised ligand | 1 µM | 26
CC1CCCN1c1nccc(-c2cnn3ncccc23)n1 (centres unmarked) | binding | – | 1 µM | 100
COc1ncc2cc3ccccc3nc2c1C#N | cell-free assay | competition with immobilised ligand | 5 µM | 95
O=C(c1ccc(Nc2ncc(Cl)c(-c3ccc(Cl)s3)n2)cc1)N1CCC(N2CCCC2)CC1 | binding | competition with immobilised ligand | 1 µM | 82
CN(C)c1ncnc(-c2ccc3nc(Nc4cc(CN5CCN(C(=O)CC(F)(F)F)CC5)ccn4)[nH]c3c2)c1Cl | cell-free assay | competition with immobilised ligand | 1 µM | 100
C[C@H]1CCN(c2nccc(-c3cnn4ncccc34)n2)C1 | binding | – | 1 µM | 83
Cc1c(NC(=O)c2cc(C(N)=O)nc3cc(F)ccc23)c(C(F)(F)F)nn1Cc1ccc(C#N)cc1 | cell-free assay | competition with immobilised ligand | 1 µM | 79
Cc1cnc(Nc2ccc(C(=O)N3CCC(N4CCCC4)CC3)cc2)nc1-c1cc2ccccc2s1 | binding | competition with immobilised ligand | 1 µM | 81
CN(C)c1ncc(F)c(-c2cnn3ncccc23)n1 | binding | – | 1 µM | 88
O=C(NCC1CCOCC1)c1n[nH]cc1NC(=O)c1c(F)cccc1F | binding | competition with immobilised ligand | 1 µM | 84
